Laboratory results reported in ChEMBL document CHEMBL1926642, “Relevance of the C-5 position to schweinfurthin induced cytotoxicity” (2011).

What was measured:
Type in all cases: functional
ACHN = experiment: Growth inhibition of human ACHN cells after 48 hrs by sulforhodamine B assay
MOLT-4 = experiment: Growth inhibition of human MOLT4 cells after 48 hrs by sulforhodamine B assay; settings: MOLT-4, 48 h
RPMI-8226 = experiment: Growth inhibition of human RPMI8226 cells after 48 hrs by sulforhodamine B assay; settings: RPMI-8226, 48 h
SF-539 = experiment: Growth inhibition of human SF539 cells after 48 hrs by sulforhodamine B assay; settings: SF-539, 48 h
EKVX = experiment: Growth inhibition of human EKVX cells after 48 hrs by sulforhodamine B assay
LOX IMVI = experiment: Growth inhibition of human LOXIMVI cells after 48 hrs by sulforhodamine B assay
U-251 = experiment: Growth inhibition of human U251 cells after 48 hrs by sulforhodamine B assay; settings: U-251, 48 h
SF-268 = experiment: Growth inhibition of human SF268 cells after 48 hrs by sulforhodamine B assay; settings: SF-268, 48 h
A498 = experiment: Growth inhibition of human A498 cells after 48 hrs by sulforhodamine B assay; settings: A498, 48 h
HL-60(TB) = experiment: Growth inhibition of human HL-60(TB) cells after 48 hrs by sulforhodamine B assay; settings: HL-60, 48 h
Summary of the method: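 Run in the NCI 60 cell-line screen as the full 5-dose assay that follows initial single-dose testing; GI50 is read from the dose series.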

TK-10 = experiment: Growth inhibition of human TK10 cells after 48 hrs by sulforhodamine B assay; settings: TK-10, 48 h
BT-549 = experiment: Growth inhibition of human BT549 cells after 48 hrs by sulforhodamine B assay; settings: BT-549, 48 h
OVCAR-3 = experiment: Growth inhibition of human OVCAR3 cells after 48 hrs by sulforhodamine B assay; settings: OVCAR-3, 48 h
SW-620 = experiment: Growth inhibition of human SW620 cells after 48 hrs by sulforhodamine B assay; settings: SW-620, 48 h
MDA-MB-435 = experiment: Growth inhibition of human MDA-MB-435 cells after 48 hrs by sulforhodamine B assay; settings: MDA-MB-435, 48 h
K562 = experiment: Growth inhibition of human K562 cells after 48 hrs by sulforhodamine B assay; settings: K562, 48 h
HT-29 = experiment: Growth inhibition of human HT-29 cells after 48 hrs by sulforhodamine B assay; settings: HT-29, 48 h
CAKI-1 = experiment: Growth inhibition of human Caki1 cells after 48 hrs by sulforhodamine B assay; settings: CAKI-1, 48 h
UACC-257 = experiment: Growth inhibition of human UACC257 cells after 48 hrs by sulforhodamine B assay; settings: UACC-257, 48 h
NCI-H522 = experiment: Growth inhibition of human NCI-H522 cells after 48 hrs by sulforhodamine B assay; settings: NCI-H522, 48 h
SK-MEL-2 = experiment: Growth inhibition of human SK-MEL-2 cells after 48 hrs by sulforhodamine B assay; settings: SK-MEL-2, 48 h
HCC 2998 = experiment: Growth inhibition of human HCC2998 cells after 48 hrs by sulforhodamine B assay; settings: HCC 2998, 48 h
SK-MEL-28 = experiment: Growth inhibition of human SK-MEL-28 cells after 48 hrs by sulforhodamine B assay; settings: SK-MEL-28, 48 h
OVCAR-4 = experiment: Growth inhibition of human OVCAR4 cells after 48 hrs by sulforhodamine B assay; settings: OVCAR-4, 48 h
COLO 205 = experiment: Growth inhibition of human COLO205 cells after 48 hrs by sulforhodamine B assay; settings: COLO 205, 48 h
HCT-116 = experiment: Growth inhibition of human HCT116 cells after 48 hrs by sulforhodamine B assay; settings: HCT-116, 48 h
UO-31 = experiment: Growth inhibition of human UO31 cells after 48 hrs by sulforhodamine B assay; settings: UO-31, 48 h
NCI-H226 = experiment: Growth inhibition of human NCI-H226 cells after 48 hrs by sulforhodamine B assay; settings: NCI-H226, 48 h
[1] = read-out: pLC50 (the source's name) (converted)

SMILES: COc1cc(/C=C/c2cc3c(c(OC)c2)O[C@]2(C)CC[C@@H](O)C(C)(C)[C@H]2C3)cc(O)c1C/C=C(\C)CCC=C(C)C
- GI50 (ACHN): 2.75 µM
- LC50 (ACHN): 21.4 µM
- TGI (ACHN; read-out: pTGI (converted)): 9.33 µM
- GI50 (MOLT-4): 0.891 µM
- LC50 (MOLT-4): 33.1 µM
- TGI (MOLT-4; read-out: pTGI (converted)): 2.75 µM
- GI50 (RPMI-8226): 0.178 µM
- LC50 (RPMI-8226): > 50.1 µM
- TGI (RPMI-8226; read-out: pTGI (converted)): 1.55 µM
- GI50 (SF-539): 0.155 µM
- LC50 (SF-539): 7.59 µM
- TGI (SF-539; read-out: pTGI (converted)): 1.1 µM
- GI50 (EKVX): 2.09 µM
- LC50 (50% lethal concentration) (EKVX): 32.4 µM
- TGI (EKVX; read-out: pTGI (converted)): 10.7 µM
- GI50 (LOX IMVI): 1.41 µM
- LC50 (LOX IMVI): 15.8 µM
- TGI (LOX IMVI; read-out: pTGI (converted)): 5.01 µM
- GI50 (U-251): 0.417 µM
- LC50 (U-251): 19.5 µM
- TGI (U-251; read-out: pTGI (converted)): 7.76 µM
- GI50 (SF-268): 2.45 µM
- LC50 (SF-268): 21.4 µM
- TGI (SF-268; read-out: pTGI (converted)): 9.33 µM
- GI50 (A498): 1.82 µM
- LC50 (A498): 21.9 µM
- TGI (A498; read-out: pTGI (converted)): 8.32 µM
- GI50 (HL-60(TB)): 1.51 µM
- CC50 (HL-60(TB); [1]): 30.2 µM
- TGI (HL-60(TB); read-out: pTGI (converted)): 6.61 µM
- GI50 (TK-10): 7.08 µM
- LC50 (TK-10): 32.4 µM
- TGI (TK-10; read-out: pTGI (converted)): 15.1 µM
- GI50 (BT-549): 1.05 µM
- LC50 (BT-549): 25.1 µM
- TGI (BT-549; read-out: pTGI (converted)): 9.12 µM
- GI50 (OVCAR-3): 3.63 µM
- LC50 (OVCAR-3): 23.4 µM
- TGI (OVCAR-3; read-out: pTGI (converted)): 10.5 µM
- GI50 (SW-620): 1.23 µM
- LC50 (SW-620): 14.1 µM
- TGI (SW-620; read-out: pTGI (converted)): 3.98 µM
- GI50 (MDA-MB-435): 4.27 µM
- LC50 (MDA-MB-435): 28.8 µM
- TGI (MDA-MB-435; read-out: pTGI (converted)): 11.7 µM
- GI50 (K562): 1.2 µM
- LC50 (K562): 22.9 µM
- TGI (K562; read-out: pTGI (converted)): 4.07 µM
- GI50 (HT-29): 0.398 µM
- LC50 (concentration killing 50% of cells) (HT-29): 13.2 µM
- TGI (HT-29; read-out: pTGI (converted)): 2.63 µM
- GI50 (CAKI-1): 1.12 µM
- LC50 (CAKI-1): > 50.1 µM
- TGI (CAKI-1; read-out: pTGI (converted)): 6.61 µM
- GI50 (UACC-257): 6.76 µM
- LC50 (UACC-257): 29.5 µM
- TGI (UACC-257; read-out: pTGI (converted)): 14.1 µM
- GI50 (NCI-H522): 4.47 µM
- LC50 (NCI-H522): 32.4 µM
- TGI (NCI-H522; read-out: pTGI (converted)): 12.3 µM
- GI50 (SK-MEL-2): 5.37 µM
- LC50 (SK-MEL-2): 27.5 µM
- TGI (SK-MEL-2; read-out: pTGI (converted)): 12 µM
- GI50 (HCC 2998): 1.7 µM
- LC50 (HCC 2998): 22.4 µM
- TGI (HCC 2998; read-out: pTGI (converted)): 10 µM
- GI50 (SK-MEL-28): 4.27 µM
- CC50 (SK-MEL-28; [1]): 22.9 µM
- TGI (SK-MEL-28; read-out: pTGI (converted)): 10.7 µM
- GI50 (OVCAR-4): 5.75 µM
- LC50 (OVCAR-4): 28.8 µM
- TGI (OVCAR-4; read-out: pTGI (converted)): 12.9 µM
- GI50 (COLO 205): 0.562 µM
- LC50 (COLO 205): 2.4 µM
- TGI (COLO 205; read-out: pTGI (converted)): 1.17 µM
- GI50 (HCT-116): 3.24 µM
- LC50 (HCT-116): 21.9 µM
- TGI (HCT-116; read-out: pTGI (converted)): 9.77 µM
- GI50 (UO-31): 1.12 µM
- LC50 (UO-31): 21.9 µM
- TGI (UO-31; read-out: pTGI (converted)): 7.59 µM
- GI50 (NCI-H226): 5.89 µM
- LC50 (NCI-H226): 25.7 µM
- TGI (NCI-H226; read-out: pTGI (converted)): 12.3 µM
